Assay [1] concerns the target T1, E3 ubiquitin-protein ligase Mdm2 (Homo sapiens, UniProt Q00987). Put plainly: Inhibition of MDM2 in human U2OS cells assessed as increase in p21 expression at 30 uM incubated for 16 hrs by Western blot analysis. Type of assay: cell-based. An outline of the steps: (§1)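 U2OS osteosarcoma cells carrying endogenous wild-type p53, treated at 30 μM for 16 h. Cells lysed in Tris-HCl pH 8.0/150 mM NaCl/0.5% NP-40 with PMSF and protease inhibitors, spun 14,000g, 10 min, 4 °C. Supernatant boiled in Laemmli buffer, run on SDS-PAGE and immunoblotted for p53 pathway markers.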
For orientation: Immunoblotting shows a protein as a band on a membrane.
Target sequence in this assay (Q00987 whole entry, looked up): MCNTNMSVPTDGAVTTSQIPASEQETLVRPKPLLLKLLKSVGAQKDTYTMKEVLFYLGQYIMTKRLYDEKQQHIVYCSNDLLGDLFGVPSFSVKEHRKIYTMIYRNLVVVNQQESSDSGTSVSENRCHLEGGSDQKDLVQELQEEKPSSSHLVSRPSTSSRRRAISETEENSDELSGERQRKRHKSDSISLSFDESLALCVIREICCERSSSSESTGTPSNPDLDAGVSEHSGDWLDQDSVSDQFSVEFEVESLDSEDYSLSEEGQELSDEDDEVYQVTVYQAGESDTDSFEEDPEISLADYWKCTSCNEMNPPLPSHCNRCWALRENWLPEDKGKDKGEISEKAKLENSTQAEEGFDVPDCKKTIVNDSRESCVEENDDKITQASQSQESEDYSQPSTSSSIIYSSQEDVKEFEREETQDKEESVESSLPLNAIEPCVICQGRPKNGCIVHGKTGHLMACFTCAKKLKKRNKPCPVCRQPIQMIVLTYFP

Assay [2] has as its target T1, E3 ubiquitin-protein ligase Mdm2. Nature of the assay: Inhibition of MDM2 in human U2OS cells assessed as increase in p53 expression at 30 uM incubated for 16 hrs by Western blot analysis. Type of assay: cell-based. Put shortly:
as §1
Target sequence in this assay (Q00987 whole entry, looked up): as above

Assay [3] has the same target. Nature of the assay: Binding affinity to human recombinant MDM2 (1 to 150 residue) expressed in Escherichia coli using presence of FITC-labelled compound by fluorescence polarization assay. For orientation: Fluorescence polarisation rises when a labelled molecule tumbles more slowly, as on binding a larger partner.
Target sequence in this assay (Q00987 whole entry): as the sequence (Q00987 whole entry, looked up) above
Assay [4] shares this target. Put plainly: Inhibition of MDM2 in human U2OS cells assessed as increase in MDM2 expression at 30 uM incubated for 16 hrs by Western blot analysis. Type of assay: cell-based. An outline of the steps:
as §1
Target sequence in this assay (Q00987 whole entry, looked up): as above

The source made the active and inactive calls. The rule behind the calls is not given here.

The term IC50 denotes the midpoint of a concentration-inhibition curve. Regarding `CC(=O)N[C@H](C(=O)N[C@@H](Cc1ccccc1)CN(CC(=O)N[C@H]1CCC(=O)NCCCC[C@@H](CN(CC(=O)N[C@@H](CC(C)C)C(=O)N[C@@H](CO)CN(CC(=O)N[C@@H](C)C(N)=O)S(C)(=O)=O)S(C)(=O)=O)NC(=O)[C@H](C)NC(=O)CN(S(=O)(=O)c2ccc3ccccc3c2)C[C@H](Cc2ccc(O)cc2)NC1=O)S(C)(=O)=O)[C@@H](C)O`, the “p21 expression increase (active/inactive call)” value in assay [1] is “Active”. In addition, the “p53 expression increase (activity call)” value in assay [2] is “Active”. Also, the IC50 in assay [3] turned out to be 9 µM. Moreover, the “Increase in MDM2 expression (active/inactive)” value (“Increase … (active/inactive)” below) in assay [4] was “Active”.
Turning to `CC(C)C[C@H](NC(=O)CN(C[C@@H]1CCCCNC(=O)CC[C@H](NC(=O)CN(C[C@H](Cc2ccccc2)NC(=O)[C@@H](NC(=O)CCc2ccccc2)[C@@H](C)O)S(C)(=O)=O)C(=O)N[C@@H](Cc2ccc(O)cc2)CN(S(=O)(=O)c2ccc3ccccc3c2)CC(=O)N[C@@H](C)C(=O)N1)S(=O)(=O)CC(C)C)C(=O)N[C@@H](CO)CN(CC(=O)N[C@@H](C)C(N)=O)S(C)(=O)=O`, in assay [1], the “p21 expression increase (active/inactive call)” value is “Active”. In addition, the “p53 expression increase (activity call)” value in assay [2] is “Active”. Moreover, in assay [3], the IC50 was determined as 9.4 µM. Also, in assay [4], the “Increase … (active/inactive)” value was “Active”.
For the compound `CC(=O)N[C@H](C(=O)N[C@@H](Cc1c[nH]c2ccccc12)CN(CC(=O)N[C@H]1CCC(=O)NCCCC[C@@H](CN(CC(=O)N[C@@H](CC(C)C)C(=O)N[C@@H](CO)CN(CC(=O)N[C@@H](C)C(N)=O)S(C)(=O)=O)S(=O)(=O)CC(C)C)NC(=O)[C@H](C)NC(=O)CN(S(=O)(=O)c2ccc3ccccc3c2)C[C@H](Cc2ccc(O)cc2)NC1=O)S(C)(=O)=O)[C@@H](C)O`, in assay [1], the “p21 expression increase (active/inactive call)” value is “Active”. Further, the “p53 expression increase (activity call)” value in assay [2] is “Active”. For the same compound, the “Increase … (active/inactive)” value in assay [4] was “Active”.
In the case of `CC(=O)N[C@H](C(=O)N[C@@H](Cc1ccccc1)CN(CC(=O)N[C@H]1CCC(=O)NCCCC[C@@H](CN(CC(=O)N[C@@H](CC(C)C)C(=O)N[C@@H](CO)CN(CC(=O)N[C@@H](C)C(N)=O)S(C)(=O)=O)S(=O)(=O)CC(C)C)NC(=O)[C@H](C)NC(=O)CN(S(=O)(=O)c2ccc3ccccc3c2)C[C@H](Cc2ccc(O)cc2)NC1=O)S(C)(=O)=O)[C@@H](C)O`, the “p21 expression increase (active/inactive call)” value in assay [1] was “Active”. For the same compound, in assay [2], the “p53 expression increase (activity call)” value is “Active”. The IC50 in assay [3] worked out at 11.7 µM. For the same compound, the “Increase … (active/inactive)” value in assay [4] was “Active”.

The record behind these values is ChEMBL document CHEMBL4699617, “Rational Design of Right-Handed Heterogeneous Peptidomimetics as Inhibitors of Protein-Protein Interactions” (J Med Chem, 2020).
